Bioassay records deposited in PubChem by several laboratories.
The list is not random: actives were taken first. Their share in the collection is about 2.4%.
H9c2 protect: protects H9c2 cardiomyocytes from peroxide injury; H2O2 injury protection, ATPLite, 2 h; protection from H2O2 cell death, % at 20 µM; 0.63% of 360,000 active;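 active = compounds giving at least 50% protection of heart cells from peroxide-induced death in the single-dose screen, raw or plate-pattern-corrected value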;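 also: 0% = DMSO wells with peroxide and 100% = DMSO wells without peroxide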
GASC-1 inh: inhibitors of human GASC-1 (JMJD2C) demethylase | inhibition, % at 2.35 µM | 0.069% of 330,000 active | GST-JMJD2C(1-420) H3K9me3 demethylation, DELFIA europium | Q9H3R0;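 active = more than half of a compound's replicate wells show inhibition beyond 50%, single wells judged on their own value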;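 also: signal counts dimethyl H3K9 product captured on neutravidin plate; 0% = median of DMSO wells and 100% = 0.3 times that DMSO median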
PP5 inh: PP5 (human) phosphatase inhibition | purified PP5c, OMFP substrate fluorescence | inhibition, % at 6.7 µM | 0.18% of 320,000 active | AID 1987;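 active = inhibition above the campaign's mean inhibition across all tested compounds plus 3 SD, cut at about 9.5% in these data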;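 also: 0% = DMSO only and 100% = 100 µM cantharidin control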
Target sequence (P53041 whole entry, looked up): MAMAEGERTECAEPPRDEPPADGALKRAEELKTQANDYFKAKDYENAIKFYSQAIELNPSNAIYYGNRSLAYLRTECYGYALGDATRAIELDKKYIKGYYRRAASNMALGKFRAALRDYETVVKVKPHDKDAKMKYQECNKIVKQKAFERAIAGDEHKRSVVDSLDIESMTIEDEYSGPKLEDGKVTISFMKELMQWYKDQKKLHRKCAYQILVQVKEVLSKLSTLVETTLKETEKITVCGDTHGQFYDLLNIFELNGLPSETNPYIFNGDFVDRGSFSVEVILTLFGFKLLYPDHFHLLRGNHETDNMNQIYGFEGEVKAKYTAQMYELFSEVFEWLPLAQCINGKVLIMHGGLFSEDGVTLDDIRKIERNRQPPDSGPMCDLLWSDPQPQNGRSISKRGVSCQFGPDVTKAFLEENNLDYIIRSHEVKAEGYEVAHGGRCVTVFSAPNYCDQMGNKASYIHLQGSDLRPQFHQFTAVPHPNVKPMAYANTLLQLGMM
CTSL1 counter: cathepsin L1 inhibition, PFM18AAP counter-screen. recombinant F. hepatica cathepsin L1, Z-Leu-Arg-MCA fluorescence. inhibition, % at 5.96 µM. 0.49% of 300,000 active;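 active = inhibition above the mean of all tested compounds plus 3 SD, set per screening campaign, cut at about 17% in these data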;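 also: 0% = plate median of test compound wells and 100% = 1 µM Z-Phe-Ala-diazomethylketone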
T cruzi inh: blocks replication of Trypanosoma cruzi; T. cruzi beta-gal in NIH3T3, luminescence, 90 h; inhibition, % (test concentration not listed); 1.4% of 300,000 active;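 active = mean inhibition across valid replicates above about 55%, limit read from the data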;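 also: signal also drops with host cell toxicity which is not excluded here; 0% = plate median of DMSO wells and 100% = zero luminescence signal; higher percent means less beta-gal luminescence so fewer parasites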
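assay system = mouse NIH/3T3 fibroblasts infected with β-gal-expressing T. cruzi Tulahuen C4 | input = 5,000 NIH/3T3 host cells per well | buffer or medium = DMEM plus 2% FBS | timing = 3 h host attachment, then at least 90 h co-culture | measured by = GalScreen luminescence, 60 min | evaluation = luminescence reflecting intracellular parasite burden, expressed as percent inhibition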
pCIP destab: p/CIP protein destabilization | Q05BA5 | F442A p/CIP-EGFP cells, EGFP fluorescence, 16 h | decrease of EGFP signal, % at 10 µM | 0.01% of 290,000 active | AID 1984;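 active = EGFP signal decrease of at least 30% at 10 µM or well 3 SD below plate mean, unless failing retest; inactive = the rest, including hits failing retest or dose response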
An asterisk follows results filed as active; i = inactive; ? = inconclusive; / = not tested or not shown.

SMILES	H9c2 protect	GASC-1 inh	PP5 inh	CTSL1 counter	T cruzi inh	pCIP destab
CSc1ccccc1C(=O)C1CCCN(Cc2cnn(-c3ccccc3)c2)C1 (configuration not stated)	3	-15	0	4	74*	-6
COc1ccc(C(=O)c2no[n+]([O-])c2C(=O)c2ccc(OC)cc2)cc1	-32	6	1	18*	-15	12
O=C(Nc1cccc(S(=O)(=O)N2CCCCC2)c1)c1ccco1	-2	0	-1	/	/	/
CCN(CC)CCCNC(=O)c1[nH]c2ccccc2c1Sc1ccc(Cl)cc1	15	-10	3	-2	53	-16
CC(NCc1cc(Br)ccc1OCC(=O)NCc1ccccc1)c1ccccc1 (configuration not stated)	-22	69	1	1	60*	13
Cc1c(C2Nc3ccccc3C(=O)N2O)cnn1C (configuration not stated)	52*	-5	2	-2	-7	-2
O=C(Nc1cccc(N2C(=O)C=CC2=O)c1)c1cccs1	-11	6	-1	6	61*	/
Cc1ccc(OCc2cc(C(=O)N(C)C3CCCc4ccccc43)no2)cc1C (configuration not stated)	-20	/	/	/	/	/
CC(C)CCNC(=O)C(c1cccnc1)N(Cc1ccccc1)C(=O)Cn1nnc2ccccc21 (configuration not stated)	-4	-31	1	-1	56*	/
COc1cc(OC)cc(-c2c(C#Cc3ccsc3)c3cc(-c4ccc5c(c4)OCO5)ccc3n2C)c1	-3	/	/	/	/	/
CCOc1ccc(-n2cc(-c3ccccc3)c3c(=S)nc[nH]c32)cc1	52*	-4	4	2	42	-3
Cc1ccccc1CNS(=O)(=O)c1csc(C(N)=O)c1	-2	14	2	2	2	-22
O=C(N/N=C/c1cc([N+](=O)[O-])ccc1O)C1CCCCC1	52*	11	-1	0	-2	-12
O=C(COC(=O)/C=C/c1cccc(C(F)(F)F)c1)NC1CCS(=O)(=O)C1 (configuration not stated)	0	/	0	/	/	/
CC1(C)C(=O)N(c2ccccc2)C1c1ccccc1O (configuration not stated)	-3	6	2	-5	-3	-1
COc1ccccc1OCC(O)Cn1c(=N)n(Cc2ccccc2)c2ccccc21 (configuration not stated)	-19	0	1	-2	37	-8
CC(=O)Nc1cccc(NC(=O)c2cc(-c3cccnc3)nc3ccc(Br)cc23)c1	80*	14	2	7	-6	-13
N#Cc1ccc(C(=O)Nc2cc(S(=O)(=O)N3CCOCC3)ccc2N2CCOCC2)cc1	1	/	/	/	/	/
O=C(CN1CCN(Cc2ccccc2)CC1)NNC(=O)c1ccccc1	-3	/	1	/	/	/
O=C(NCCc1c[nH]c2ccccc12)c1cc([N+](=O)[O-])cc([N+](=O)[O-])c1	2	-7	1	1	69*	-17
COC(=O)C(N)Cc1ccc(Cl)cc1 (configuration not stated)	12	/	0	0	/	/
COc1ccc(-c2cc3c(=O)n(CC(=O)Nc4cccc(Cl)c4)nc(C)n3n2)cc1	10	-9	1	-3	-14	5
CN(C)c1nc(SCCOC(=O)c2ccccc2)nc(N(C)C)n1	-5	-2	2	0	4	1
CC(C)(C)[C@H]1COC(=O)[C@H](NC(=O)OCC2c3ccccc3-c3ccccc32)C/C=C\C[C@@H](CC(=O)N(CCO)Cc2ccccc2)C(=O)N1	-10	5	/	/	/	/
CN(C)c1ccc(C(C(=O)NCc2ccccc2)N(Cc2cccnc2)C(=O)c2snc(C(N)=O)c2N)cc1 (configuration not stated)	61*	-11	/	/	-5	3
SMILES	H9c2 protect	GASC-1 inh	PP5 inh	CTSL1 counter	T cruzi inh	pCIP destab
CCOc1ccc(C2CC(c3ccc(OC)cc3)n3ncnc3N2)cc1 (configuration not stated)	8	-2	2	18*	14	-13
O=S(=O)(NCCc1c[nH]c2ccccc12)c1ccc(F)cc1	6	/	/	/	/	/
Clc1cccc(C[n+]2cc(-c3ccccc3)n3c2CCC3)c1	-7	-10	0	1	64*	-42
CN(C)CCCN(C(=O)c1ccco1)c1nc2c(F)cccc2s1	20	-3	1	3	?	6
CC1=CC(C)(C)Nc2ccccc21	1	14	1	2	75*	-14
CCn1c(=O)c2cc(C(=O)NCCN(C)C)sc2c2ccccc21	4	14	0	2	22	-13
COc1ccc2cc(C3=CCCCC3)ncc2c1	-9	7	-2	/	/	/
Cc1ccc(C(C)C)c(OCC(=O)NC(=S)Nc2ccccc2N2CCOCC2)c1	-2	-2	-1	-1	12	-5
CCC(Oc1ccc2c(c1)C(=O)CC(C)(C)O2)C(=O)NCCN1CCCCCC1 (configuration not stated)	-10	0	-1	37*	-16	-4
O=C(COc1ccc(F)cc1)Nc1cc(S(=O)(=O)N2CCCCC2)ccc1N1CCCCC1	-6	0	0	-7	55*	/
CC(Oc1ccc(Br)cc1)C(=O)Nc1ccc(S(=O)(=O)N(C)C2CCN(C)CC2)cc1 (configuration not stated)	0	39	-2	8	56*	/
CN(C)CCCNc1ncc(C(F)(F)F)cc1Cl	5	2	1	3	63*	5
CC(=O)C1=C(C)OC(N)=C(C#N)C1c1cc2cccc(C)c2nc1Cl (configuration not stated)	6	-8	2	0	-14	-1
O=C(Nc1ccc(Cl)c([N+](=O)[O-])c1)C(Sc1ccccc1)c1ccccc1 (configuration not stated)	-11	25	3	2	64*	-4
CCc1ccc(NC(=O)c2cc(S(=O)(=O)N3CCCC3)ccc2F)cc1	-24	/	/	/	/	/
N#C/C(=C\c1cccn1S(=O)(=O)c1cccc(C#N)c1)S(=O)(=O)c1ccc(F)cc1	13	/	/	/	/	/
CC(C)(C)c1cc(C(=O)N/N=C/c2ccc(F)cc2)n(-c2ccccc2)n1	-2	-1	0	-2	18	0
COc1ccc(/C=N/NC(=O)C(=O)/C=C2\NC3(CCCC3)Cc3ccccc32)cc1	0	1	2	-1	23	-12
Cc1ccc(S(=O)(=O)N(C)c2ccc(OC(=O)c3cc(=O)[nH]c4ccccc34)cc2)cc1	-2	/	/	/	/	/
N=c1n(CC(=O)c2cccc([N+](=O)[O-])c2)c2ccccc2n1Cc1ccccc1	-25	61*	-2	-1	11	12
Cc1onc(-c2ccccc2)c1C(=O)NC(=S)NNC(=O)c1ccc(O)cc1	34	-5	2	1	-3	-4
